Data: ChEMBL document CHEMBL1130202, “Biologically active heteroarotinoids exhibiting anticancer activity and decreased toxicity” (J Med Chem, 1997)
Calls of active or inactive are those of the source. The rule behind the calls is not given here.

Columns and labels:
Mus musculus [1] = organism: Mus musculus; experiment: Calculated 30-day maximally tolerated dose based on 10% weight loss in mice at high dose; format: functional
Mus musculus [2] = organism: Mus musculus; experiment: Average number of fractures per mouse at mid dose 1
Mus musculus [3] = organism: Mus musculus; experiment: Approximate day to 10% weight loss in mice at high dose; format: functional
Procedure, shortened: (§1)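 Male B6D2F1 mice dosed daily by gavage in corn oil; body weights followed to termination (day 65, or day 25 for TTNPB 0.01/0.05 mg/kg/day groups) and compared with the matching vehicle group. Value is approximate day of onset of 10% body weight reduction versus vehicle.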

Mus musculus [4] = organism: Mus musculus; experiment: Effect of compound on serum triglycerides levels in mice at high dose on day 29; format: functional
Procedure, shortened: (§2)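 Male B6D2F1 mice dosed daily by oral gavage in corn oil at low, mid 1, mid 2 or high dose. Blood sampled on set days (8, 29, 36, 65) for clinical chemistry, serum alkaline phosphatase and triglycerides. Group mean ± SD reported as % relative to vehicle 1; significance p < 0.05 versus corn oil vehicle.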

Mus musculus [5] = organism: Mus musculus; experiment: Compound total dose to termination (day 25/65) in mid dose 1; format: functional
Procedure, shortened: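 Male B6D2F1 mice given daily oral gavage in corn oil; dosages increased during the study (day 30 or day 51 depending on compound). Cumulative dose in mg/kg administered up to termination (day 65, or day 25 for TTNPB 0.01/0.05 mg/kg/day groups).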

Mus musculus [6] = organism: Mus musculus; experiment: Effect of compound on adrenal to body weight ratios in mice at mid dose 2 on day 65; format: functional
Procedure, shortened: (§3)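 Male B6D2F1 mice dosed daily by gavage with compound in corn oil; vehicle 1 (corn oil) controls run to termination on day 65. Low, mid 1, mid 2 and high dose groups, with dosage increases partway through the study. Organ-to-body weight ratios (×1000) taken at necropsy on day 65, reported as mean ± SD for 4 to 8 animals and as % difference from vehicle.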

Mus musculus [7] = organism: Mus musculus; experiment: Effect of compound on right testicle to body weight ratios in mice at mid dose 1 on day 65; format: functional; procedure, shortened: as §3
Mus musculus [8] = organism: Mus musculus; experiment: Calculated 30-day maximally tolerated dose based on 10% weight loss in mice at low dose; format: functional
Mus musculus [9] = organism: Mus musculus; experiment: Effect of compound on right testicle to body weight ratios in mice at high dose on day 65; format: functional; procedure, shortened: as §3
Mus musculus [10] = organism: Mus musculus; experiment: Effect of compound on adrenal to body weight ratios in mice at low dose on day 65; format: functional; procedure, shortened: as §3
Mus musculus [11] = organism: Mus musculus; experiment: Effect of compound on right testicle to body weight ratios in mice at mid dose 2 on day 65; format: functional; procedure, shortened: as §3
Mus musculus [12] = organism: Mus musculus; experiment: Effect of compound on serum triglycerides levels in mice at mid dose 1 on day 29; format: functional
Procedure, shortened: (§4)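 Male B6D2F1 mice were gavaged daily with compound in corn oil at low, mid 1, mid 2 or high dose. Serum triglycerides and circulating white blood cells were measured on the stated day (8, 29, 36, 65). Values are group mean ± SD expressed as % relative to corn-oil vehicle, with significance at p ≤ 0.05.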

Mus musculus [13] = organism: Mus musculus; experiment: Effect of compound on white blood cells levels in mice at high dose on day 65; format: functional; procedure, shortened: as §4
Mus musculus [14] = organism: Mus musculus; experiment: Calculated 30-day maximally tolerated dose based on 10% weight loss in mice at mid dose 2; format: functional
Mus musculus [15] = organism: Mus musculus; experiment: Effect of compound on Spleen to body weight ratios in mice at mid dose 2 on day 65; format: functional; procedure, shortened: as §3
Mus musculus [16] = organism: Mus musculus; experiment: Average number of fractures per mouse at low dose
Mus musculus [17] = organism: Mus musculus; experiment: Effect of compound on adrenal to body weight ratios in mice at high dose on day 65; format: functional; procedure, shortened: as §3
Mus musculus [18] = organism: Mus musculus; experiment: Effect of compound on Spleen to body weight ratios in mice at high dose on day 65; format: functional; procedure, shortened: as §3
Mus musculus [19] = organism: Mus musculus; experiment: Effect of compound on thymus to body weight ratios in mice at mid dose 2 on day 65; format: functional
Procedure, shortened: (§5)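 Male B6D2F1 mice were dosed daily by gavage in corn oil, with TTNPB given at 0.1–0.8 or 0.01/0.05 mg/kg/day. Thymus-to-body weight ratio (×1000) was taken at necropsy on day 65 against vehicle 1, or on day 25 for the 0.01/0.05 groups against vehicle 2. Mean ± SD of 4–8 animals, reported as % difference from vehicle.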

Mus musculus [20] = organism: Mus musculus; experiment: Effect of compound on Spleen to body weight ratios in mice at mid dose 1 on day 65; format: functional; procedure, shortened: as §3
Mus musculus [21] = organism: Mus musculus; experiment: Total dose of 10% weight loss in mice at mid dose 1; format: functional
Mus musculus [22] = organism: Mus musculus; experiment: Effect of compound on right testicle to body weight ratios in mice at low dose on day 65; format: functional; procedure, shortened: as §3
Mus musculus [23] = organism: Mus musculus; experiment: Total dose of 10% weight loss in mice at mid dose 2; format: functional
Mus musculus [24] = organism: Mus musculus; experiment: Effect of compound on serum Alkaline phosphatase levels in mice at low dose on day 65; format: functional; procedure, shortened: as §2
CC-B = experiment: Relative transcriptional activation activity relative to t-RA; format: functional, Homo sapiens
Procedure, shortened: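 CC-B reporter cells (CC-1 cervical line carrying a CAT gene under a RARE with a tk promoter) were seeded at 4×10^5 cells/well in MEM with nonessential amino acids, pyruvate and 10% FBS, the serum lots having negligible t-RA by HPLC. Triplicate cultures were screened at 10^-6 M with 0.1% DMSO final. After 48 h, CAT activity ([3H]acetyl-CoA) per mg protein was taken as treated/control and expressed relative to t-RA. Average of three experiments.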

Mus musculus [25] = organism: Mus musculus; experiment: Effect of compound on adrenal to body weight ratios in mice at mid dose 1 on day 65; format: functional; procedure, shortened: as §3
Mus musculus [26] = organism: Mus musculus; experiment: Effect of compound on serum Alkaline phosphatase levels in mice at mid dose 2 on day 65; format: functional; procedure, shortened: as §2
Mus musculus [27] = organism: Mus musculus; experiment: Average number of fractures per mouse at high dose
Mus musculus [28] = organism: Mus musculus; experiment: Average number of fractures per mouse at mid dose 2
Mus musculus [29] = organism: Mus musculus; experiment: Effect of compound on thymus to body weight ratios in mice at low dose on day 65; format: functional; procedure, shortened: as §5
Mus musculus [30] = organism: Mus musculus; experiment: Effect of compound on thymus to body weight ratios in mice at mid dose 1 on day 65; format: functional; procedure, shortened: as §5
Mus musculus [31] = organism: Mus musculus; experiment: Approximate day to 10% weight loss in mice at mid dose 1; format: functional; procedure, shortened: as §1
Mus musculus [32] = organism: Mus musculus; experiment: Total dose of 10% weight loss in mice at high dose; format: functional
Mus musculus [33] = organism: Mus musculus; experiment: Enlarged spleen in Gross pathological observations in mice with hypervitaminosis A at high dose with gross observations/total number of mice in group; 0/16; format: functional, organism-based
Mus musculus [34] = organism: Mus musculus; experiment: Effect of compound on serum Alkaline phosphatase levels in mice at high dose on day 36; format: functional; procedure, shortened: as §2
Mus musculus [35] = organism: Mus musculus; experiment: Approximate day to 10% weight loss in mice at mid dose 2; format: functional; procedure, shortened: as §1
Mus musculus [36] = organism: Mus musculus; experiment: Total dose of 10% weight loss in mice at low dose; format: functional
Mus musculus [37] = organism: Mus musculus; experiment: Calculated 30-day maximally tolerated dose based on 10% weight loss in mice at mid dose 1; format: functional
Mus musculus [38] = organism: Mus musculus; experiment: Fracture incidence in mouse at low dose; 0/8
Mus musculus [39] = organism: Mus musculus; experiment: Approximate day to 10% weight loss in mice at low dose; format: functional; procedure, shortened: as §1
Mus musculus [40] = organism: Mus musculus; experiment: Effect of compound on serum triglycerides levels in mice at low dose on day 29; format: functional; procedure, shortened: as §2

SMILES: CC(/C=C/C=C(\C)c1ccc2c(c1)C(C)(C)CCO2)=C\C(=O)O
- Max tolerated dose (Mus musculus [1]): 31.8 mg/kg
- Activity (Mus musculus [2]): 0
- Activity (Mus musculus [3]): 53
- Activity (Mus musculus [4]): 208.2
- Total dose (Mus musculus [5]): 414.2 mg/kg
- Activity (Mus musculus [6]): 0.3
- Activity (Mus musculus [7]): 2.9
- Max tolerated dose (Mus musculus [8]): >6.9 mg/kg
- Activity (Mus musculus [9]): 3
- Activity (Mus musculus [10]): 0.3
- Activity (Mus musculus [11]): 3.3
- Activity (Mus musculus [12]): 167.3
- Activity (Mus musculus [13]): 3.7
- Max tolerated dose (Mus musculus [14]): 24.4 mg/kg
- Activity (Mus musculus [15]): 2.7
- Activity (Mus musculus [16]): 0
- Activity (Mus musculus [17]): 0.4
- Activity (Mus musculus [18]): 3
- Activity (Mus musculus [19]): 1.5
- Activity (Mus musculus [20]): 2.5
- Dose (Mus musculus [21]): >414.2 mg/kg
- Activity (Mus musculus [22]): 3.2
- Dose (Mus musculus [23]): 732.4 mg/kg
- Activity (Mus musculus [24]): 115.7
- Relative activity (CC-B): 50
- Activity (Mus musculus [25]): 0.3
- Activity (Mus musculus [26]): 136.8
- Activity (Mus musculus [27]): 1
- Activity (Mus musculus [28]): 0.6
- Activity (Mus musculus [29]): 1.6
- Activity (Mus musculus [30]): 1.6
- Activity (Mus musculus [31]): >65
- Dose (Mus musculus [32]): 952.8 mg/kg
- Activity (Mus musculus [33]): inactive
- Activity (Mus musculus [34]): 91.9
- Activity (Mus musculus [35]): 61
- Dose (Mus musculus [36]): >207.1 mg/kg
- Max tolerated dose (Mus musculus [37]): >13.8 mg/kg
- Activity (Mus musculus [38]): inactive
- Activity (Mus musculus [39]): >65
- Activity (Mus musculus [40]): 179.4
